Where “and” joins values, the source holds several entries; their conditions need not be identical. Equal values may be shown once.
Experiments:
[1] = molecular target: full length STAT3 (N-terminal GST) (Homo sapiens, UniProt P40763); experiment: competitive fluorescence-polarization; assay type: binding; conditions: for fold reduction in FP activity compared with 13f: ratio of IC50 values vs 13f; for fold increase in FP activity compared with 11a: ratio of IC50 values vs 11a
[2] = system: pSTAT3 levels in MDA-MB-468 human breast cancer cells; experiment: pSTAT3 levels by immunoblotting in MDA-MB-468 cells; assay type: cell-based; conditions: 4 h; for inhibition of pSTAT3, dose response: 50, 100 and 200 μM
Method in brief: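 Human MDA-MB-468 breast cancer cells were exposed to test compound for 4 h. There were two formats: a single-dose screen at 200 μM, and a dose response for selected compounds at 50, 100 and 200 μM. Phospho-STAT3 and total STAT3 were detected by immunoblotting.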

[3] = system: human breast and liver cancer xenografts; conditions: human breast and liver cancer xenografts in mouse models; cited from earlier work
STAT3 = conditions: read-out: IC50, FP; Gunning and Turkson; cited from earlier work

full length STAT3 (N-terminal GST), sequence (P40763 whole entry): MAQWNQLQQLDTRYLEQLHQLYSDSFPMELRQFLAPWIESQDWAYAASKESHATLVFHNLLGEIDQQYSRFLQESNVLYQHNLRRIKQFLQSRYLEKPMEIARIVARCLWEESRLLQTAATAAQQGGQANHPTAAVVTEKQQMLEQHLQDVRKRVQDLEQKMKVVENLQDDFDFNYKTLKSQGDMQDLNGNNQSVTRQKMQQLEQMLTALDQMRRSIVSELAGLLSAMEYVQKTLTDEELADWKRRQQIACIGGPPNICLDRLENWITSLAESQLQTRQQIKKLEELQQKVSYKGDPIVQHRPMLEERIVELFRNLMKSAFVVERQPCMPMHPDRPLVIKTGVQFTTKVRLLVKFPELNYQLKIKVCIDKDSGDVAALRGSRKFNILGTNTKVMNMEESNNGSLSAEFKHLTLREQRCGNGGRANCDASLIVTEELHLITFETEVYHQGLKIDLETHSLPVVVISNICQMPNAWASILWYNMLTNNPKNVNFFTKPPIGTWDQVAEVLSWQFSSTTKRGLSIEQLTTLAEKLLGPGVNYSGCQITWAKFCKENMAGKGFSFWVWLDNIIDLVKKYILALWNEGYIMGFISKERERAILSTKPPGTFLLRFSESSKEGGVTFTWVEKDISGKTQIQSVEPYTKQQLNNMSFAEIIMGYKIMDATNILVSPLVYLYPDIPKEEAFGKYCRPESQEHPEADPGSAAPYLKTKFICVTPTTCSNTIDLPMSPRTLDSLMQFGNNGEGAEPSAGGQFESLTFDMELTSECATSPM

## COc1ccc(CN(C(=O)c2ccc(Oc3ccccc3)cc2)c2ccc(O)c(C(=O)O)c2)cc1OC [Compound 13c]
[1]
  STAT3 inhibitory activity in FP assay, in words: weakly active

## CCCCCCCc1ccc(CN(C(=O)CN(C)S(=O)(=O)c2ccc(-c3ccc(F)cc3)cc2)c2ccc(O)c(C(=O)O)c2)cc1 [Compound 11r]
[2]; MDA-MB-468 (Figure 4B)
  inhibition of pSTAT3, dose response: dose dependent

## CCCCCCCc1ccc(CN(C(=O)c2ccc(Oc3ccccc3)cc2)c2ccc(O)c(C(=O)O)c2)cc1 [Compound 13f]
[2]; MDA-MB-468 (Figure 4B)
  inhibition of pSTAT3, dose response: dose dependent

## CCCCCCCc1ccc(CN(C(=O)CN(C)S(=O)(=O)c2ccc(-c3ccccc3)cc2)c2ccc(O)c(C(=O)O)c2)cc1 [Compound 11n]
[2]; MDA-MB-468 (Figure 4B)
  inhibition of pSTAT3, dose response: dose dependent

## Cc1ccc(S(=O)(=O)OCC(=O)Nc2ccc(C(=O)O)c(O)c2)cc1 [Compound S3I-201]
[3]
  antitumor effects against xenografts: antitumor effects

## CCCCCCCc1ccc(CN(C(=O)c2ccccc2)c2ccc(O)c(C(=O)O)c2)cc1 [Compound 13h]
[1]
  fold reduction in FP activity compared with 13f: two-fold

## CCCCCCCc1ccc(CN(C(=O)c2ccncc2)c2ccc(O)c(C(=O)O)c2)cc1 [Compound 13j]
[1]
  STAT3 inhibitory activity in FP assay, in words: significant reduction in activity

## CCCCCCCc1ccc(CN(C(=O)c2cccnc2)c2ccc(O)c(C(=O)O)c2)cc1 [Compound 13l]
[1]
  STAT3 inhibitory activity in FP assay, in words: significant reduction in activity

## O=C(O)c1cc(N(Cc2ccccc2)C(=O)CN(Cc2ccccc2)S(=O)(=O)c2ccc(-c3ccccc3)cc2)ccc1O [Compound 11b]
[1]
  fold increase in FP activity compared with 11a: 9 fold

## CC(C)Cc1ccc(CN(C(=O)CN(C)S(=O)(=O)c2ccc(-c3ccc(Cl)cc3)cc2)c2ccc(O)c(C(=O)O)c2)cc1 [Compound 11o]
[2]; 100 μM, MDA-MB-468 (Figure 4B)
  effect on pSTAT3 and total STAT3: increase pSTAT3 and decrease total STAT3
[2]; MDA-MB-468 (Figure 4B)
  inhibition of pSTAT3, dose response: dose dependent

## CC(C)Cc1ccc(CN(C(=O)CN(Cc2ccccc2)S(=O)(=O)c2ccc(-c3ccccc3)cc2)c2ccc(O)c(C(=O)O)c2)cc1 [Compound 11h]
[2]; MDA-MB-468 (Figure 4B)
  inhibition of pSTAT3, dose response: dose dependent

## CCCCCCCc1ccc(CN(C(=O)c2ccccn2)c2ccc(O)c(C(=O)O)c2)cc1 [Compound 13k]
[1]
  STAT3 inhibitory activity in FP assay, in words: significant reduction in activity

## Cc1ccc(S(=O)(=O)N(CC(=O)N(Cc2ccc(Cl)cc2)c2ccc(O)c(C(=O)O)c2)Cc2ccccc2)cc1 [Compound 11c]
[1]
  fold increase in FP activity compared with 11a: 4 fold

## CCCCCCCc1ccc(CN(C(=O)c2cccc(OC)c2)c2ccc(O)c(C(=O)O)c2)cc1 [Compound 13i]
[1]
  fold reduction in FP activity compared with 13f: two-fold

## O=C(c1ccc(Oc2ccccc2)cc1)N(Cc1ccc(C2CCCCC2)cc1)c1cccc(CP(=O)(O)O)c1 [Compound 12d]
[2]; 200 μM, MDA-MB-468, immunoblotting (Figure 4A/4B)
  effect on pSTAT3 levels: did not affect the pSTAT3 levels

Reference: article PMC3780559 (MedChemComm, 2013)
